# FID counter = compounds displacing fluorescent DNA intercalator, primary screen, artefact control for HCV NS3 helicase inhibitor project, biochemical, FID fluorescence; DNA fluorescent intercalator displacement; inhibition, % at 7.9 µM; hit rate 0.17% among 290,000; AID 1845, 2009; in the data active means inhibition above about 37%;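 further: 0% = vehicle and 100% = reference compound; higher means more ethidium bromide displaced from hairpin DNA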
# EBNA-1 inhibitor = EBNA-1 DNA-binding inhibitors, primary screen, biochemical, fluorescence polarization; inhibition, % at 14.8 µM; hit rate 0.34% among 300,000; AID 1950, 2009; in the data active means inhibition above about 28%
# NR3A LBD binder = binders of NR3A ligand-binding domain, primary screen, biophysical, differential scanning fluorimetry, uHTS; Tm shift relative to glycine control, % at 25 µM; hit rate 2.5% among 340,000; AID 1259313, 2017; NR3A LBD differential scanning fluorimetry, Tm shift; 0% = protein alone, 100% = glycine-bound protein; Glutamate receptor ionotropic, NMDA 3A (GRIN3A) ligand-binding domain;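 active means melting temperature shift of at least 10% of the positive control shift, at one fixed dose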
# ZTA counter = ZTA (EBV) inhibition in EBNA-1 counter-screen | AID 2234 | ZTA-DNA binding, fluorescence polarization | P03206 | inhibition, % at 11 µM | hit rate 0.15% among 320,000; in the data active means inhibition above about 33%
# Target sequence (P03206 whole entry, looked up): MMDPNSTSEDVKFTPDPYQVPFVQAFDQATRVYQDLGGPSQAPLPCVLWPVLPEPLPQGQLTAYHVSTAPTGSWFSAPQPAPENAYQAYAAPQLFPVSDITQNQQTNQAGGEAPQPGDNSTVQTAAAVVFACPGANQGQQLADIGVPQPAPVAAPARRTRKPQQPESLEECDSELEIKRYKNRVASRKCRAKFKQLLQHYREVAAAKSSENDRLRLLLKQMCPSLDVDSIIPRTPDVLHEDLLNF
# FGF22 binding = binders of human FGF22 protein, primary screen, FGF22 synaptogenesis inhibitor project, biophysical, thermal shift, single point; AID 651658, 2012; recombinant FGF22 thermal shift, SYPRO orange fluorescence; percent of sucrose octasulfate shift, DMSO zero; hit rate 1.5% among 340,000; activity (Tm shift, normalised), % at 9.99 µM;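 active means mean Tm shift, scaled 0 neutral to 100 positive control, at about 1.3% or above, every replicate too, limit read from the data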
# Target sequence (Q9HCT0 whole entry, looked up): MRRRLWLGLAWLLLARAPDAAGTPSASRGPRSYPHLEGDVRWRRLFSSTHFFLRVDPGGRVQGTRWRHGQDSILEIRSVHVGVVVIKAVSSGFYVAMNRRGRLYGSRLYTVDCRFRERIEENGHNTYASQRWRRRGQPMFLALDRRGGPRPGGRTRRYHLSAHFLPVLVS
# NS3 helicase inh = inhibitors of HCV NS3 helicase, primary screen, biochemical, Cy5 molecular beacon fluorescence. Hepatitis C virus NS3 helicase. NS3 helicase DNA unwinding. inhibition, % at 10.9 µM. hit rate 0.56% among 290,000. AID 1800, 2009;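 active means inhibition above the mean of all tested compounds plus 3 SD, set per campaign, cut at about 35% in these data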;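 further: 0% = DMSO wells and 100% = thioflavine S control wells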
#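 Measured by: Cy5 fluorescence, 0 and 60 min reads / Assay system: NS3 helicase fragment of HCV / Control set: low DMSO, high thioflavine S at 110 µM / Times: 1 h reaction at 25 °C, ATP-initiated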
# Zta DNA confirm = EBV Zta binding to ZRE DNA, inhibitors, confirmation, biochemical, fluorescence polarization, triplicate. shares compounds with ZTA counter. inhibition, % at 11.1 µM. hit rate 30% among 320. AID 2361, 2010;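 active means mean inhibition across triplicate runs above the hit threshold derived for the original primary screen, cut at about 33% in these data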;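 further: 0% = Zta with DMSO and 100% = wells lacking Zta protein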
# EBNA1 counter = EBNA-1 DNA-binding inhibition, counter-screen for ZTA inhibitor project, biochemical, fluorescence polarization; shares compounds with ZTA counter; inhibition, % at 14.8 µM; 320 tested, under 10 active; AID 2362, 2010; call rule not given here
# * hit, by the source's call; · = no result shown; + = active, no number. Sampled rows, rich in hits. Any-hit rate of the full collection: about 3.6%.
SMILES,FID counter,EBNA-1 inhibitor,NR3A LBD binder,ZTA counter,FGF22 binding,NS3 helicase inh,Zta DNA confirm,EBNA1 counter
Cc1ccccc1OCCNC(=O)/C=C/c1ccccc1,-20,-4,-30,129*,1,7,-12,-4
CN(C)C(=O)C[C@H]1CC[C@@H]2[C@H](COC[C@H](O)CN2Cc2ccc(C(F)(F)F)cc2)O1,·,·,·,·,0,·,·,·
Cc1ccc(C(=O)Nc2ccc(C(=O)N/N=C/c3ccncc3)cc2)cc1,5,-2,·,47*,·,-2,45*,-8
CO[C@@H]1CN(C)C(=O)c2cc(NC(=O)Nc3ccccc3)ccc2OC[C@H](C)N(C(=O)CN(C)C)C[C@@H]1C,·,·,·,·,0,·,·,·
CCOC(=O)C(=CNc1ccc(C(F)(F)F)cc1Cl)C(=O)OCC,-5,-9,4,-16,0,-7,·,·
COc1cccc(=O)c2c(C)n(-c3ccc(C(=O)O)cc3)c(C)c12,-4,16,0,46*,0,15,-8,-4
Cc1cccc(NC(=O)CCNC(=O)c2ccco2)c1,-1,3,-2,44*,0,5,4,-9
Oc1ccccc1/C=N/n1c(COc2ccccc2)n[nH]c1=S,-27,-3,-3,-13,0,20,·,·
CCC(=O)N1C[C@H](C)[C@@H](OC)CN(C)C(=O)c2ccc(NC(=O)Nc3ccc(Cl)cc3)cc2OC[C@H]1C,·,·,·,·,0,·,·,·
CCCC(=O)Nc1ccc2oc(-c3cccnc3)nc2c1,-8,-7,-3,45*,·,-4,2,-5
COc1ccc(C(=O)N(C)CCCC2CCCC2)cc1OC1CCN(C(C)C)CC1,25,8,-3,34*,0,-14,-3,-10
Cn1nc(-c2ccc(Cl)cc2)nc2c(=O)n(C)c(=O)nc1-2,1,-21,·,49*,·,8,82*,-4
CCCCCCC1CC(CSC(=N)N)OC1=O (configuration not stated),3,-2,1,1,·,-2,·,·
COc1ccc(/C=N/NC(=O)c2nnn(-c3nonc3N)c2C)cc1OC,·,·,·,·,1,·,·,·
COc1ccc(NC(=S)Nc2ccc3nsnc3c2)cc1,3,20,24*,38*,·,-2,5,-2
Nc1ccc2c(c1)C(=O)C(=O)c1ccccc1-2,10,-8,4,58*,·,9,65*,-11
C/C(=N\NC(=O)c1ccc(F)cc1)c1cccc(NC(=O)c2cccc(F)c2)c1,-18,9,2,21,0,-3,·,·
COc1ccc(S(=O)(=O)N(C)C[C@@H]2Oc3ccc(NS(=O)(=O)c4ccc(C)cc4)cc3CC(=O)N([C@H](C)CO)C[C@H]2C)cc1,·,·,·,·,0,·,·,·
O=C(Nc1cc(S(=O)(=O)N2CCOCC2)ccc1N1CCOCC1)c1ccc(Cl)nc1,-11,7,-3,34*,41,4,5,5
Fc1ccc(/C=N/NC2=Nc3cccc4cccc2c34)cc1,-8,0,-2,179*,·,-25,-3,4
CCOc1ccc(NC(=S)Nc2ccc3nsnc3c2)cc1,-4,4,22*,67*,·,-5,1,1
CC(=O)N1[C@@H]2Cn3c(ccc(-c4cccnc4)c3=O)[C@H]1[C@@H](C(=O)N1CCc3ccccc3C1)[C@@H]2CO,·,·,·,·,0,·,·,·
CCc1ccc2nc(N(CCCN(C)C)C(=O)c3ccc(S(=O)(=O)N4CCCc5ccccc54)cc3)sc2c1,23,2,-2,37*,0,-47,7,0
COc1ccc(NC(=O)CCN2CCCC(C)C2)cc1 (configuration not stated),-1,5,1,52*,·,4,1,-10
COC(=O)C1=C/c2ccccc2C(C2CC2)N(Cc2ccc(OC)cc2)/C=C\1C(=O)OC (configuration not stated),·,·,·,·,0,·,·,·
SMILES,FID counter,EBNA-1 inhibitor,NR3A LBD binder,ZTA counter,FGF22 binding,NS3 helicase inh,Zta DNA confirm,EBNA1 counter
COCCCN(C(=O)c1cc2c(s1)CCCCC2)c1c(N)n(Cc2ccccc2)c(=O)[nH]c1=O,·,12,-4,162*,0,·,15,0
COc1cccc(C#Cc2ccc3c(c2)[C@H]2[C@H](CCN2C(=O)c2ccc4c(c2)OCO4)[C@H](CO)N3)c1,·,·,·,·,0,·,·,·
O=C(/C=C/c1ccco1)NC(=S)Nc1ccc(C(=O)O)cc1,-5,-11,1,54*,0,30,38*,1
O=C(N[C@H]1CC[C@@H](CCn2cc(C3(O)CCCC3)nn2)O[C@@H]1CO)C1CCCCC1,·,·,·,·,0,·,·,·
CC(Sc1nc2ccc(Br)cc2[nH]1)C(=O)O (configuration not stated),3,-3,0,2,·,-3,·,·
CCOC(=O)c1sc(=S)n(-c2ccccc2)c1C,-3,2,-4,-4,0,5,·,·
NC1=NC[C@H](c2ccccc2)N1CCCCC1CCCCC1,·,6,-5,33*,0,·,2,-13
C[C@H](NC(=O)C[C@@H]1CC[C@@H](NC(=O)C2CCOCC2)[C@H](CO)O1)c1ccccc1,·,·,·,·,0,·,·,·

# Screening data (PubChem BioAssay)
